Screens as filed in PubChem.
Shown are actives, neighbours in structure and some others; about 2.3% of the full set was active somewhere.
SUMO1 PPI mod: modulators of human SUMO1-mediated protein-protein interactions; hit rate 0.33% among 360,000; P63165; SUMO1 binding to a labelled peptide, TR-FRET, 1 h; inhibition, % at 20 µM; in the data active means inhibition above about 37%
Rpn11 inh: inhibitors of human proteasome Rpn11. O00487. human 26S proteasome, Ub4-pepOG fluorescence polarization; 20S core pre-blocked with epoxomicin. inhibition, % at 20 µM. hit rate 0.59% among 360,000;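 active means inhibition at 20 µM, scaled to each plate's controls, above about 33%, limit read from the data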
CSN inh: CSN deneddylation inhibition; Q92905; Purified CSN, SCF-Nedd8-OG deneddylation, fluorescence polarization; inhibition, % at 12.5 µM; hit rate 0.38% among 360,000; AID 651999;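 active means pattern-corrected inhibition above about 35%, with an unprinted fluorescence ratio check between 0.5 and 1.5, limit read from the data, passing the limit was not always enough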;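 further: 0% = enzyme with substrate and 100% = substrate without enzyme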
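test system = HEK293T-derived human Csn5 enzyme | amount = 0.24 nM Csn5 enzyme, final concentration | medium = Tris/NaCl/DTT buffer, pH 7.5 | schedule = 90 min reaction at room temperature | signal = FP | evaluation = inhibition of Csn5 cleavage, % | compound dosing = single dose of 12.5 µM compound with 0.25% DMSO | probe or stimulus = 10 nM SCFSkp2-Nedd8OG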
DNMT1 inh: inhibitors of human DNMT1; P26358; DNMT1 molecular beacon, Hinp1I cleavage, fluorescence; inhibition (reported as % activation of signal), % at 10 µM; AID 588458; hit rate 0.83% among 360,000; in the data active means inhibition above about 50%
SKN-1 block: inhibitors of C. elegans SKN-1; C. elegans VP596 Pgst-4::GFP/RFP ratio, acrylamide-induced, 24 h; inhibition, % at 21.8 µM; hit rate 0.49% among 360,000; AID 624304;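 active means interference check ratio from 0.5 to 1.5 plus GFP to RFP signal ratio inhibition reaching or exceeding a fixed threshold, cut at about 30% in these data, passing the limit was not always enough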
MT1-MMP act inh: blocks activation of human MT1-MMP | P50281 | AID 651647 | HT1080 RFP-PRO-GFP cells, GFP/RFP ratio fluorescence, overnight; percent of plate control window, DMSO zero | GFP/RFP ratio change, % at 20 µM | hit rate 0.061% among 360,000;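 active means GFP/RFP ratio change of at least 30% with cell ATP level not reduced by more than half and red fluorescence within 50% of control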
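Material – HT1080 RFP-PRO-GFP cells · Control set – DMSO wells and RFP-L50D-GFP cells · Incubation – overnight cell settling, then overnight compound exposure, 37 °C, 5% CO2 · Compound dosing – single-point 20 µM compound, 1% DMSO · Read-out – GFP/RFP fluorescence ratio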
Rpn11 confirm: confirmation of human proteasome Rpn11 inhibitors; shares compounds with Rpn11 inh; purified human 26S proteasome, Ub4-pepOG fluorescence polarization; proteasome pretreated with epoxomicin; inhibition, % at 20 µM; hit rate 29% among 1,900; AID 602318
MMP-2 inh: counter-screen for RPN11 inhibitors: inhibition of human MMP-2; shares compounds with Rpn11 inh; recombinant MMP-2, FRET peptide cleavage fluorescence; inhibition, % at 20 µM; AID 602330; hit rate 4% among 1,900;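 further: human MMP-2 activated beforehand with APMA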
Target sequence (P08253 whole entry, looked up): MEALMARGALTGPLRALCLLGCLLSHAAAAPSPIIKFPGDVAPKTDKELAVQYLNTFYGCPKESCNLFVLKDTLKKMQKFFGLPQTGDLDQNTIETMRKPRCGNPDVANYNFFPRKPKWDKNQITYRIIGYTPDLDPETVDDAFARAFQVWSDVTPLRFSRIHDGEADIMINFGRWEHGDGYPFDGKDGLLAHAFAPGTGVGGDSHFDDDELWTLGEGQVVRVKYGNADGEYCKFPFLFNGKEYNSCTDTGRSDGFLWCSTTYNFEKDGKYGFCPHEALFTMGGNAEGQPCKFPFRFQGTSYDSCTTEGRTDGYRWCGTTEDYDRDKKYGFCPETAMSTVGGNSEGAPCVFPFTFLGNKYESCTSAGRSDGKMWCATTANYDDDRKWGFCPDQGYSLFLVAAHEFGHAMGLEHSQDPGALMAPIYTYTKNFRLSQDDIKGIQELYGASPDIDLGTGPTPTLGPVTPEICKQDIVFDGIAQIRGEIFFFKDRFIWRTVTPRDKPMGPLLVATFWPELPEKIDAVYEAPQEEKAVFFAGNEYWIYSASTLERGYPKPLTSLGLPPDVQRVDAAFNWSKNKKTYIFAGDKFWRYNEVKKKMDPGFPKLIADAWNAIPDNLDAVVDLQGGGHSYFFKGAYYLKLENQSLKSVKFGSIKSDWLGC
Thrombin FP: counter-screen for RPN11 inhibitors: inhibition of bovine thrombin | hit rate 13% among 1,900 | inhibition, % at 20 µM | bovine thrombin cleavage of Ub4-pepOG, fluorescence polarization | AID 602333 | shares compounds with Rpn11 inh;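 active means mean inhibition at least 40% at 20 µM, or signal 3 deviations below plate average, so some actives read negative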;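 further: plate controls were thrombin with DMSO for no effect and buffer wells lacking thrombin for full effect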
Numbers without * were called inactive; . = no result shown. Unless noted, no stated cut-off is given here; in the data, active means inhibition above about 40%; inactive means the rest.

SMILES	SUMO1 PPI mod	Rpn11 inh	CSN inh	DNMT1 inh	SKN-1 block	MT1-MMP act inh	Rpn11 confirm	MMP-2 inh	Thrombin FP
CCOc1cc(/C=C2/C(=N)N3C(=NC2=O)SN=C3S(=O)(=O)CC)ccc1OC(=O)c1ccco1	-8	56*	30	6	-4	-38	16	-5	4
COC(=O)c1ccc2nc(C3CCCCC3)c(Cc3cccc(Cl)c3)n2c1	-9	20	5	6	12	-5	.	.	.
Cn1cc([C@@H]2C[C@H]3CN(Cc4cccc(Cl)c4)C(=O)[C@]34CCCN24)c2ccccc21	0	55*	13	-10	35*	35	53*	-26	65*
Cc1cc(C)c(S(=O)(=O)n2ccc(-c3ccc(OCCN(C)c4ccccn4)cc3)n2)c(C)c1	0	92*	3	0	-12	6	-39	-14	-13
C[C@H](NC(=O)CC[C@H]1O[C@@H](n2ccc(=O)[nH]c2=O)[C@H](O)[C@@H]1O)C(=O)O	-2	-11	-1	0	-10	-3	.	.	.
CCOc1cc(/C=C2\NC(=S)N(c3c(C)n(C)n(-c4ccccc4)c3=O)C2=O)ccc1O	-43	114*	25	3	9	-8	67*	30	45*
Cc1ccccc1Sc1ccc(N)cn1	0	60*	-78	-10	17	-20	9	-33	-2
OC(CC1CC12c1ccccc1-c1ncccc12)(c1ccccc1)c1ccccc1 (stereo not drawn)	7	-8	-1	-6	6	-36	.	.	.
CC1(Cc2cccc(F)c2)C(=O)Nc2ccc(OC(F)(F)F)cc21 (stereo not drawn)	-1	0	-1	1	26	-5	.	.	.
COc1cccc(-c2nc3ccccc3s2)c1	-4	2	0	-7	23	-3	.	.	.
COc1ccc(/C=C2\SC(=S)N(CCCC(=O)Nc3cccc(C(=O)O)c3)C2=O)cc1OC	-16	54*	17	-1	12	-25	83*	-38	66*
Cn1cc(/C=C2/SC(=O)N(c3ccccc3)C2=O)c2ccccc21	1	-6	4	11	8	0	.	.	.
CC(=O)NC(C)(c1ccccc1)c1nc(-c2ccc(F)c(Cl)c2)cs1 (stereo not drawn)	4	3	2	3	7	-1	.	.	.
O=C(O)CN1C(=O)/C(=C\c2cn(-c3ccccc3)nc2-c2ccccc2)SC1=S	-6	-6	0	-3	11	0	.	.	.
CCOc1ccc2nc(SCC(=O)N3c4ccccc4Sc4ccccc43)c(C#N)cc2c1	-20	59*	-3	2	8	-18	9	-29	-2
C=CCN(c1ccc(C(=O)Nc2ccc(C)cc2)cc1)S(C)(=O)=O	4	2	-11	-7	-13	4	.	.	.
COc1cc(C=C(c2nc3ccccc3s2)c2nc3ccccc3s2)ccc1O	-14	61*	14	-26	-5	-2	5	-28	4
O=C(C[C@H]1C[C@H](C(=O)N2CCCCC2)[C@@]2(CCc3ccccc3)c3[nH]c4cc(-c5ccco5)ccc4c3CCN2C1=O)NCCC1=CCCCC1	5	56*	14	19	21	-7	-7	6	-12
CN(CC(=O)Nc1ccc(F)c(F)c1F)C(=O)CCc1nc2sc3c(c2c(=O)[nH]1)CCCC3	4	45*	22	49	25	-8	59*	-9	34
Cc1ccc(-c2nc3ccccc3n2C(C)C(=O)NC(C)(C)C)cc1 (stereo not drawn)	1	.	0	.	8	4	.	.	.
C/C(=N\Nc1ccc(C#N)cc1[N+](=O)[O-])c1ccc(C)o1	-11	64*	0	2	3	9	-9	-26	-16
CN1CCC(N(C)C(=O)c2sc3cc(F)ccc3c2Cl)CC1	2	109*	3	-2	20	0	-13	0	-6
O=C(C[C@H]1CC[C@@H](NS(=O)(=O)c2ccccc2)[C@@H](CO)O1)NCc1ccc(Cl)c(Cl)c1	7	.	0	.	-15	3	.	.	.
CCOc1ccc(S(=O)(=O)N2Cc3ccccc3CC2C(=O)O)cc1 (stereo not drawn)	-6	-12	-3	-3	-3	-2	.	.	.
O=C(CSc1ncnc2scc(-c3ccccc3)c12)N1CCN(Cc2ccc3c(c2)OCO3)CC1	-1	50*	13	10	10	3	34	19	21
SMILES	SUMO1 PPI mod	Rpn11 inh	CSN inh	DNMT1 inh	SKN-1 block	MT1-MMP act inh	Rpn11 confirm	MMP-2 inh	Thrombin FP
Clc1ccc(-c2nc3c4ccccc4ccn3c2Cc2ccsc2)cc1	-2	.	-1	.	21	5	.	.	.
CCCCCNC(=O)C(CCc1ccccc1)n1c(=O)c(-c2ccccc2)nc2ccccc21 (stereo not drawn)	-4	.	-1	.	7	-19	.	.	.
CC(=O)NCCC(=O)Nc1ccc(F)cc1C	1	114*	-2	-1	4	3	-11	-46	0
N#C/C(=C/c1ccc(-c2ccccc2)o1)c1nc(-c2cccs2)cs1	-23	.	63	28	13	-100	.	.	.
CCCCS(=O)(=O)N1CCCC(C(=O)Oc2ccccc2)C1 (stereo not drawn)	4	1	-4	-3	16	-3	.	.	.
CC(C)N1CCC1(C)C(=O)Nc1nccc2cccnc12 (stereo not drawn)	-8	1	-5	-7	19	3	.	.	.
Cn1c2ccccc2c2cc(C(=O)OCC(=O)N3CC(=O)Nc4ccccc43)sc21	-10	65*	1	3	46*	-20	121*	-21	88*
Nc1ccc(C(=O)O)cc1[N+](=O)[O-]	-11	0	0	3	5	4	.	.	.
Cc1ccc2nc(N/N=C\c3ccc([N+](=O)[O-])o3)nc(-c3ccccc3)c2c1	-33	34	0	15	19	-2	.	.	.
CCOC(=O)c1cc(-c2ccccc2)sc1NC(=O)C(C)C	1	-9	3	3	-6	-5	.	.	.
COc1cc(/C=C2\SC(N3CCC(C)CC3)=NC2=O)ccc1O	-29	65*	19	1	17	-24	34	-15	28
CCOC(=O)c1cc2c(c(CSc3nc4ccccc4c(=O)n3Cc3ccco3)c1)OCOC2	20	52*	17	3	23	-2	12	4	1
